Results as given in ChEMBL document CHEMBL4229340, “Attaching NorA efflux pump inhibitors to methylene blue enhances antimicrobial photodynamic inactivation of Escherichia coli and Acinetobacter baumannii in vitro and in vivo” (Bioorg Med Chem Lett, 2018).
Activity calls are given as the source filed them. The rule behind the calls is not given here.

Key:
Escherichia coli [1] = test: Photodynamic antibacterial activity against TolC deficient Escherichia coli JW5503-1 assessed as bacterial killing at 20 uM incubated for 30 mins followed by 6 J/cm'2 irradiation with red light relative to control; assay type: functional
Procedure, shortened: (§1)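 E. coli K-12 and isogenic TolC knockout JW5503-1 were exposed to compound at 1-20 μM, then illuminated with 652 nm red light at 100 mW/cm2 to 6 J/cm2, or kept dark. Serially diluted aliquots were plated for CFU and survival fraction determined. Mean ± SEM from three independent experiments.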

Escherichia coli [2] = test: Photodynamic antibacterial activity against wild type Escherichia coli K-12 assessed as bacterial killing at 20 uM incubated for 30 mins followed by 6 J/cm'2 irradiation with red light relative to control; assay type: functional; procedure, shortened: as §1
Escherichia coli [3] = test: Dark toxicity against TolC deficient Escherichia coli JW5503-1 assessed as reduction in bacterial load at 1 to 20 uM incubated for 30 mins; assay type: organism-based; settings: in vitro, 0.5 h; procedure, shortened: as §1
Escherichia coli [4] = test: Dark toxicity against wild type Escherichia coli K-12 assessed as reduction in bacterial load at 1 to 20 uM incubated for 30 mins; assay type: organism-based; settings: in vitro, 0.5 h; procedure, shortened: as §1
Acinetobacter baumannii [5] = test: Dark toxicity against wild type Acinetobacter baumannii AB007 assessed as reduction in bacterial load at 1 to 20 uM incubated for 30 mins; assay type: organism-based; settings: in vitro, 0.5 h
Procedure, shortened: (§2)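 A. baumannii AB007 was exposed to compound at 1-20 μM, with or without red-light illumination, alongside dark controls. Survival fraction came from CFU counts. Mean ± SEM from three independent experiments.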

Acinetobacter baumannii [6] = test: Photodynamic antibacterial activity against wild type Acinetobacter baumannii AB007 assessed as bacterial killing at 20 uM incubated for 30 mins followed by 6 J/cm'2 irradiation with red light relative to control; assay type: functional; procedure, shortened: as §2
Escherichia coli [7] = test: Photodynamic antibacterial activity against TolC deficient Escherichia coli JW5503-1 assessed as bacterial killing at 10 uM incubated for 30 mins followed by 6 J/cm'2 irradiation with red light relative to control; assay type: functional; procedure, shortened: as §1
Escherichia coli [8] = test: Photodynamic antibacterial activity against wild type Escherichia coli K-12 assessed as bacterial killing at 10 uM incubated for 30 mins followed by 6 J/cm'2 irradiation with red light relative to control; assay type: functional; procedure, shortened: as §1
Escherichia coli [9] = test: (§3) Dark toxicity against enteropathogenic Escherichia coli WS2572 infected in BALB/c mouse full-thickness third-degree burn infection model assessed as reduction in bacterial load in shaved dorsal surfaces of mouse measured after 15 mins by bioluminescence imaging method; assay type: organism-based; design: scale not given: the % may be the effect or the level left; settings: in vivo, 0.25 h
Procedure, shortened: (§4)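 Mouse full-thickness third-degree burn on the shaved back, inoculated with bioluminescent EPEC WS2572. Wounds got 40 μL of 250 μM stock compound, then 652 nm red light at 0, 12, 36, 84, 108 and 120 J/cm2 or no light. Normalized wound RLU (mean ± SEM, 4-6 mice/group) was imaged during illumination and daily for 14 days after.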

Escherichia coli [10] = test: as §3, with “Photodynamic antibacterial activity” for “Dark toxicity”, “mouse” for “mouse measured”, “15 mins followed by 36 J/cm'2 irradiation with red light over 20” for “15”; assay type: functional; design: scale not given: the % may be the effect or the level left; procedure, shortened: as §4
Escherichia coli [11] = test: as §3, with “Photodynamic antibacterial activity” for “Dark toxicity”, “mouse” for “mouse measured”, “15 mins followed by 84 J/cm'2 irradiation with red light over 20” for “15”; assay type: functional, organism-based; procedure, shortened: as §4
Escherichia coli [12] = test: as §3, with “Photodynamic antibacterial activity” for “Dark toxicity”, “mouse” for “mouse measured”, “mins followed by up to 120 J/cm'2 irradiation with red light over 20 mins measured after 10 days” for “mins”; assay type: functional, organism-based; procedure, shortened: as §4
Acinetobacter baumannii [13] = test: (§5) Dark toxicity against Acinetobacter baumannii AB Iraqi 007 infected in BALB/c mouse needle back-scratch wound abrasion infection model assessed as reduction in bacterial load in shaved dorsal surfaces of mouse measured after 15 mins by bioluminescence imaging method; assay type: organism-based; design: scale not given: the % may be the effect or the level left; settings: in vivo, 0.25 h
Procedure, shortened: (§6)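 Bioluminescent A. baumannii inoculated into needle-scratch wounds on shaved mouse backs. Sites got 40 μL of a 250 μM stock of compound, then 652 nm red light at 0, 12, 36, 84, 108 and 120 J/cm2, or were kept dark (dark controls). Normalized wound RLU (mean ± SEM, 4-6 mice/group) was imaged during illumination, then daily for 14 days.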

Acinetobacter baumannii [14] = test: as §5, with “Photodynamic antibacterial activity” for “Dark toxicity”, “mouse” for “mouse measured”, “15 mins followed by 36 J/cm'2 irradiation with red light over 20” for “15”; assay type: functional; design: scale not given: the % may be the effect or the level left; procedure, shortened: as §6
Acinetobacter baumannii [15] = test: as §5, with “Photodynamic antibacterial activity” for “Dark toxicity”, “mouse” for “mouse measured”, “15 mins followed by 84 J/cm'2 irradiation with red light over 20” for “15”; assay type: functional, organism-based; procedure, shortened: as §6
Acinetobacter baumannii [16] = test: Dark toxicity against Acinetobacter baumannii AB Iraqi 007 infected in BALB/c mouse needle back-scratch wound abrasion infection model assessed as bacterial load in shaved dorsal surfaces of mouse after 15 mins measured after 1 day by bioluminescence imaging method; assay type: organism-based; settings: in vivo; procedure, shortened: as §6
Acinetobacter baumannii [17] = test: (§7) Dark toxicity against Acinetobacter baumannii AB Iraqi 007 infected in BALB/c mouse needle back-scratch wound abrasion infection model assessed as reduction in bacterial load in shaved dorsal surfaces of mouse after 15 mins measured after 12 days by bioluminescence imaging method; assay type: organism-based; settings: in vivo; procedure, shortened: as §6
Acinetobacter baumannii [18] = test: as §7, with “Photodynamic antibacterial activity” for “Dark toxicity”, “mins followed by up to 120 J/cm'2 irradiation with red light over 20 mins” for “mins”, “up to 6” for “after 12”; assay type: functional, organism-based; procedure, shortened: as §6
Escherichia coli [19] = test: as §3, with “Photodynamic antibacterial activity” for “Dark toxicity”, “mouse” for “mouse measured”, “15 mins followed by up to 120 J/cm'2 irradiation with red light over 20” for “15”; assay type: functional; design: scale not given: the % may be the effect or the level left; procedure, shortened: as §4
Escherichia coli [20] = test: Dark toxicity against enteropathogenic Escherichia coli WS2572 infected in BALB/c mouse full-thickness third-degree burn infection model assessed as reduction in bacterial load in shaved dorsal surfaces of mouse after 15 mins measured after 1 day by bioluminescence imaging method; assay type: organism-based; settings: in vivo; procedure, shortened: as §4
Acinetobacter baumannii [21] = test: (§8) Photodynamic antibacterial activity against Acinetobacter baumannii AB Iraqi 007 infected in BALB/c mouse needle back-scratch wound abrasion infection model assessed as reduction in bacterial load in shaved dorsal surfaces of mouse after 15 mins followed by up to 120 J/cm'2 irradiation with red light over 20 mins measured after 1 day by bioluminescence imaging method; assay type: functional; design: scale not given: the % may be the effect or the level left; procedure, shortened: as §6
Escherichia coli [22] = test: as §8, with “enteropathogenic Escherichia coli WS2572” for “Acinetobacter baumannii AB Iraqi 007”, “full-thickness third-degree burn” for “needle back-scratch wound abrasion”; assay type: functional, organism-based; procedure, shortened: as §4
Escherichia coli [23] = test: as §8, with “enteropathogenic Escherichia coli WS2572” for “Acinetobacter baumannii AB Iraqi 007”, “full-thickness third-degree burn” for “needle back-scratch wound abrasion”, “12 days” for “1 day”; assay type: functional, organism-based; procedure, shortened: as §4
Acinetobacter baumannii [24] = test: as §8, with “108” for “up to 120”, “mins” for “mins measured after 1 day”; assay type: functional, organism-based; procedure, shortened: as §6
Acinetobacter baumannii [25] = test: as §8, with “10 days” for “1 day”; assay type: functional, organism-based; procedure, shortened: as §6

Compound	LCK (Escherichia coli [1])	LCK (Escherichia coli [2])	Activity (Escherichia coli [3])	Activity (Escherichia coli [4])	Activity (Acinetobacter baumannii [5])	LCK (Acinetobacter baumannii [6])	LCK (Escherichia coli [7])	LCK (Escherichia coli [8])	Activity (Escherichia coli [9]) [%]	Activity (Acinetobacter baumannii [6])	Activity (Acinetobacter baumannii [13]) [%]	Activity (Acinetobacter baumannii [14]) [%]	Activity (Acinetobacter baumannii [16]) [%]	Activity (Acinetobacter baumannii [17])	further results
CN(CCCOc1ccccc1NC(=O)Nc1ccc2ccccc2c1)CCN(C)c1ccc2nc3ccc(N(C)C)cc3[s+]c2c1.[Cl-]	4.5	3	Non-Toxic	Non-Toxic	Non-Toxic	4	–	–	–	–	–	–	–	–	–
CN(CCN(C)c1ccc2nc3ccc(N(C)C)cc3[s+]c2c1)C(=O)c1ccc(-c2cc3cc([N+](=O)[O-])ccc3[nH]2)cc1.[Cl-]	–	6	Non-Toxic	Non-Toxic	Non-Toxic	4	6	4	40	–	–	–	–	–	Activity (Escherichia coli [1]): Active; Activity (Escherichia coli [10]): 80%; Activity (Escherichia coli [11]): Active; Activity (Escherichia coli [12]): Active
CN(CCN(C)c1ccc2nc3ccc(N(C)C)cc3[s+]c2c1)Cc1ccc(-c2cc3cc([N+](=O)[O-])ccc3[nH]2)cc1.[Cl-]	7	4	Non-Toxic	Non-Toxic	Non-Toxic	–	2	2	–	Active	< 25	95	> 50	Toxic	Activity (Acinetobacter baumannii [15]): Active; Activity (Acinetobacter baumannii [18]): Active
CN(C)c1ccc2nc3ccc(N(C)C)cc3[s+]c2c1.[Cl-] [METHYLENE BLUE ANHYDROUS]	3.5	2.5	Non-Toxic	Non-Toxic	Non-Toxic	–	–	2	25	–	< 25	50	> 50	Toxic	Activity (Escherichia coli [19]): 90%; Activity (Escherichia coli [20]): Not Active; Activity (Acinetobacter baumannii [21]): >50%
CN(C)c1ccc2nc3ccc(=[N+](C)C)cc-3sc2c1	–	–	–	–	–	–	–	–	–	Active	–	–	–	–	Activity (Escherichia coli [7]): Active; Activity (Escherichia coli [22]): inactive; Activity (Escherichia coli [23]): Active; Activity (Acinetobacter baumannii [24]): Active; Activity (Acinetobacter baumannii [25]): Active
